According to ChEMBL document CHEMBL1144557, “The novel C-5 aryl, alkenyl, and alkynyl substituted uracil derivatives of L-ascorbic acid: synthesis, cytostatic, and antiviral activity evaluations” (Bioorg Med Chem, 2007):
pIC50: −log10 of the molar value. In brackets after ≈: the same amount, converted by molar mass.

Columns and labels:
SW-620 = test: Antiproliferative activity against human SW620 cells after 72 hrs by MTT assay; format: functional, cell-based; conditions: SW-620, 72 h
Method in brief: (§1)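 Monolayers grown in DMEM with 10% FBS, 2 mM L-glutamine and penicillin/streptomycin at 37 °C, 5% CO2. Seeded at 1 × 10⁴–3 × 10⁴ cells/mL on day 0. Compounds from 0.04 M DMSO stocks added at five 10-fold dilutions (10⁻⁸–10⁻⁴ M final), with matched DMSO controls, for 72 h. MTT added for 4 h, formazan dissolved in DMSO, absorbance read at 570 nm. Percentage growth calculated against time-zero and untreated OD. IC50 is 50% inhibition of proliferation.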

Human alphaherpesvirus 1 [1] = test: Antiviral activity against HSV1 TK- KOS ACV -induced cytopathogenicity in HEL cells; format: functional; conditions: Human alphaherpesvirus 1, KOS
Human alphaherpesvirus 2 [2] = test: Antiviral activity against HSV2 G-induced cytopathogenicity in HEL cells; format: functional; conditions: Human alphaherpesvirus 2, G
L1210 = test: Antiproliferative activity against mouse L1210 cells; format: functional, cell-based
Method in brief: (§2)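 Suspension cells seeded at 50 × 10³ cells/well with a range of test compound concentrations. Cell number counted with a Coulter counter after 2 days (L1210) or 3 days (Molt4/C8, CEM). IC50 is the concentration that cuts cell growth by 50% versus untreated controls, read from plots of cell number (% of control) against concentration.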

Punta Toro virus = test: Antiviral activity against Punta Toro virus-induced cytopathogenicity in Vero cells; format: functional
[3] = test system: Vesicular stomatitis virus; test: Antiviral activity against in Vesicular stomatitis virus-induced cytopathogenicity in HEL cells; format: functional
[4] = Cytotoxicity against HEL cells; format: cell-based; conditions: human
Method in brief: (§3)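 Cells seeded at 5 × 10³ cells/well and exposed to medium containing a range of test compound concentrations. After 3 days at 37 °C, cell morphology examined microscopically. Reported as minimum cytotoxic concentration (MCC), the concentration causing a microscopically detectable alteration of normal cell morphology.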

HEp-2 = test: Antiproliferative activity against human Hep2 cells after 72 hrs by MTT assay; format: functional, cell-based; conditions: HEp-2, 72 h; method in brief: as §1
Sindbis virus = test: Antiviral activity against Sindbis virus-induced cytopathogenicity in Vero cells; format: functional
[5] = test system: Vesicular stomatitis virus; test: Antiviral activity against in Vesicular stomatitis virus- induced cytopathogenicity in HeLa cells; format: functional
WI-38 = test: Antiproliferative activity against human WI38 cells after 72 hrs by MTT assay; format: functional, cell-based; conditions: WI-38, 72 h; method in brief: as §1
HeLa = test: Antiproliferative activity against human HeLa cells after 72 hrs by MTT assay; format: functional, cell-based; method in brief: as §1
CCRF-CEM = test: Antiproliferative activity against human CEM cells; format: functional, cell-based; method in brief: as §2
MIA PaCa-2 = test: Antiproliferative activity against human MiaPaCa2 cells after 72 hrs by MTT assay; format: functional, cell-based; conditions: Homo sapiens, MIA PaCa-2, 72 h; read-out: IC50; method in brief: as §1
MCF7 = test: Antiproliferative activity against human MCF7 cells after 72 hrs by MTT assay; format: functional, cell-based; conditions: MCF7, 72 h; method in brief: as §1
[6] = Antiproliferative activity against human Molt4/C8 cells; format: functional, cell-based; conditions: MOLT-4; method in brief: as §2
Human alphaherpesvirus 1 [7] = test: Antiviral activity against HSV1 KOS-induced cytopathogenicity in HEL cells; format: functional; conditions: Human alphaherpesvirus 1, KOS
Coxsackievirus B4 = test: Antiviral activity against Coxsackie virus B4-induced cytopathogenicity in Vero cells; format: functional; conditions: Enterovirus B
[8] = test system: Vesicular stomatitis virus; test: Antiviral activity against in Vesicular stomatitis virus-induced cytopathogenicity in E6SM cells; format: functional
Human alphaherpesvirus 1 [9] = test: Antiviral activity against HSV1 KOS-induced cytopathogenicity in E6SM cells; format: functional; conditions: Human alphaherpesvirus 1, KOS
Human alphaherpesvirus 1 [10] = test: Antiviral activity against HSV1 TK- KOS ACV-induced cytopathogenicity in E6SM cells; format: functional; conditions: Human alphaherpesvirus 1, KOS
[11] = Cytotoxicity against E6SM cells; format: cell-based; conditions: human, read-out: MCC; method in brief: as §3
Human alphaherpesvirus 2 [12] = test: Antiviral activity against HSV2 G-induced cytopathogenicity in E6SM cells; format: functional; conditions: Human alphaherpesvirus 2, G

## C#Cc1cn(C/C=C2\OC(=O)C(O)=C2O)c(=O)[nH]c1=O
SW-620
  pIC50: 4.77
Human alphaherpesvirus 1 [1]
  MIC: > 4 µM
Human alphaherpesvirus 2 [2]
  MIC: > 4 µM
L1210
  pIC50: 4.82
Punta Toro virus
  MIC: 4 µM (≈ 1.1 µg/mL)
[3]
  MIC: > 4 µM
[4]
  MCC: 20 µM
HEp-2
  pIC50: 4.92
Sindbis virus
  MIC: > 4 µM
[5]
  MIC: > 4 µM
WI-38
  pIC50: 4.96
HeLa
  pIC50: 4.89
CCRF-CEM
  pIC50: 4.64
MIA PaCa-2
  pIC50: 4.89
MCF7
  pIC50: 4.89
[6]
  pIC50: 4.43
Human alphaherpesvirus 1 [7]
  MIC: > 4 µM
Coxsackievirus B4
  MIC: > 4 µM

## C=Cc1cn(C/C=C2\OC(=O)C(OCc3ccccc3)=C2OCc2ccccc2)c(=O)[nH]c1=O
SW-620
  pIC50: 4.81
Human alphaherpesvirus 1 [1]
  MIC: > 18 µM
Human alphaherpesvirus 2 [2]
  MIC: > 18 µM
L1210
  pIC50: 5.14
Punta Toro virus
  MIC: > 18 µM
[3]
  MIC: > 18 µM
[4]
  MCC: 87 µM
HEp-2
  pIC50: 4.85
Sindbis virus
  MIC: > 18 µM
[5]
  MIC: > 18 µM
WI-38
  pIC50: 4.84
HeLa
  pIC50: 4.84
CCRF-CEM
  pIC50: 5.14
MIA PaCa-2
  pIC50: 4.66
MCF7
  pIC50: 5.42
[6]
  pIC50: 5.12
Human alphaherpesvirus 1 [7]
  MIC: > 18 µM
Coxsackievirus B4
  MIC: > 18 µM

## O=C1O/C(=C\Cn2cc(-c3ccco3)c(=O)[nH]c2=O)C(O)=C1O
SW-620
  pIC50: < 4.00
Human alphaherpesvirus 1 [1]
  MIC: > 100 µM
Human alphaherpesvirus 2 [2]
  MIC: > 100 µM
L1210
  pIC50: ≤ 3.30
Punta Toro virus
  MIC: > 100 µM
[3]
  MIC: > 100 µM
[4]
  MCC: 100 µM
HEp-2
  pIC50: < 4.00
Sindbis virus
  MIC: > 100 µM
[5]
  MIC: > 100 µM
WI-38
  pIC50: < 4.00
HeLa
  pIC50: < 4.00
CCRF-CEM
  pIC50: 3.36
MIA PaCa-2
  pIC50: < 4.00
MCF7
  pIC50: < 4.00
[6]
  pIC50: ≤ 3.30
Human alphaherpesvirus 1 [7]
  MIC: > 100 µM
Coxsackievirus B4
  MIC: > 100 µM

## C#Cc1cn(C/C=C2\OC(=O)C(OCc3ccccc3)=C2OCc2ccccc2)c(=O)[nH]c1=O
SW-620
  pIC50: 5.30
Human alphaherpesvirus 1 [1]
  MIC: > 18 µM
Human alphaherpesvirus 2 [2]
  MIC: > 18 µM
L1210
  pIC50: 5.17
Punta Toro virus
  MIC: > 18 µM
[3]
  MIC: > 18 µM
[4]
  MCC: ≥ 18 µM
HEp-2
  pIC50: 5.34
Sindbis virus
  MIC: > 18 µM
[5]
  MIC: > 18 µM
WI-38
  pIC50: 5.82
HeLa
  pIC50: 5.49
CCRF-CEM
  pIC50: 5.34
MIA PaCa-2
  pIC50: 5.06
MCF7
  pIC50: 5.54
[6]
  pIC50: 5.14
Human alphaherpesvirus 1 [7]
  MIC: > 18 µM
Coxsackievirus B4
  MIC: > 18 µM

## O=C1O/C(=C\Cn2cc(-c3ccccc3)c(=O)[nH]c2=O)C(O)=C1O
SW-620
  pIC50: < 4.00
Human alphaherpesvirus 1 [1]
  MIC: > 100 µM
Human alphaherpesvirus 2 [2]
  MIC: > 100 µM
L1210
  pIC50: 3.45
Punta Toro virus
  MIC: > 100 µM
[3]
  MIC: > 100 µM
[4]
  MCC: 100 µM
HEp-2
  pIC50: < 4.00
Sindbis virus
  MIC: > 100 µM
[5]
  MIC: > 100 µM
WI-38
  pIC50: < 4.00
HeLa
  pIC50: < 4.00
CCRF-CEM
  pIC50: 3.55
MIA PaCa-2
  pIC50: < 4.00
MCF7
  pIC50: < 4.00
[6]
  pIC50: 3.49
Human alphaherpesvirus 1 [7]
  MIC: > 100 µM
Coxsackievirus B4
  MIC: > 100 µM

## CC(C)=CCc1cn(C/C=C2\OC(=O)C(OCc3ccccc3)=C2OCc2ccccc2)c(=O)[nH]c1=O
SW-620
  pIC50: 5.40
Human alphaherpesvirus 1 [1]
  MIC: > 4 µM
Human alphaherpesvirus 2 [2]
  MIC: 4 µM (≈ 2 µg/mL)
L1210
  pIC50: 5.09
Punta Toro virus
  MIC: 4 µM (≈ 2 µg/mL)
[3]
  MIC: > 4 µM
[4]
  MCC: 20 µM
HEp-2
  pIC50: 5.59
Sindbis virus
  MIC: > 4 µM
[5]
  MIC: > 4 µM
WI-38
  pIC50: 5.70
HeLa
  pIC50: 5.70
CCRF-CEM
  pIC50: 5.11
MIA PaCa-2
  pIC50: 5.30
MCF7
  pIC50: 5.40
[6]
  pIC50: 5.08
Human alphaherpesvirus 1 [7]
  MIC: 4 µM (≈ 2 µg/mL)
Coxsackievirus B4
  MIC: > 4 µM

## O=C1O/C(=C\Cn2cc(-c3cccs3)c(=O)[nH]c2=O)C(O)=C1O
SW-620
  pIC50: < 4.00
Human alphaherpesvirus 1 [1]
  MIC: > 100 µM
Human alphaherpesvirus 2 [2]
  MIC: > 100 µM
L1210
  pIC50: < 3.30
Punta Toro virus
  MIC: > 100 µM
[3]
  MIC: > 100 µM
[4]
  MCC: 100 µM
HEp-2
  pIC50: < 4.00
Sindbis virus
  MIC: > 100 µM
[5]
  MIC: > 100 µM
WI-38
  pIC50: < 4.00
HeLa
  pIC50: < 4.00
CCRF-CEM
  pIC50: < 3.30
MIA PaCa-2
  pIC50: < 4.00
MCF7
  pIC50: < 4.00
[6]
  pIC50: < 3.30
Human alphaherpesvirus 1 [7]
  MIC: > 100 µM
Coxsackievirus B4
  MIC: > 100 µM

## O=C1O/C(=C\Cn2cc(C#Cc3ccccc3)c(=O)[nH]c2=O)C(O)=C1O
SW-620
  pIC50: 5.40
Human alphaherpesvirus 1 [1]
  MIC: > 4 µM
Human alphaherpesvirus 2 [2]
  MIC: 4 µM (≈ 1.41 µg/mL)
L1210
  pIC50: 5.09
Punta Toro virus
  MIC: > 4 µM
[3]
  MIC: 4 µM (≈ 1.41 µg/mL)
[4]
  MCC: 20 µM
HEp-2
  pIC50: 5.52
Sindbis virus
  MIC: > 4 µM
[5]
  MIC: > 4 µM
WI-38
  pIC50: 6.00
HeLa
  pIC50: 5.70
CCRF-CEM
  pIC50: 5.12
MIA PaCa-2
  pIC50: 5.52
MCF7
  pIC50: 6.00
[6]
  pIC50: 5.09
Human alphaherpesvirus 1 [7]
  MIC: > 4 µM
Coxsackievirus B4
  MIC: > 4 µM

## C=Cc1cn(C/C=C2\OC(=O)C(O)=C2O)c(=O)[nH]c1=O
SW-620
  pIC50: < 4.00
[8]
  MIC: > 144 µM
L1210
  pIC50: 3.51
Punta Toro virus
  MIC: > 29 µM
Human alphaherpesvirus 1 [9]
  MIC: > 144 µM
Human alphaherpesvirus 1 [10]
  MIC: > 144 µM
HEp-2
  pIC50: 4.34
Sindbis virus
  MIC: > 29 µM
[5]
  MIC: > 120 µM
WI-38
  pIC50: 4.44
[11]
  MCC: 720 µM
HeLa
  pIC50: 4.40
CCRF-CEM
  pIC50: 3.55
Human alphaherpesvirus 2 [12]
  MIC: > 144 µM
MIA PaCa-2
  pIC50: ≤ 4.00
MCF7
  pIC50: 4.44
[6]
  pIC50: 3.51
Coxsackievirus B4
  MIC: > 29 µM
